For series [1], the system named is Mycobacterium tuberculosis. The series is described as follows: Antitubercular activity Mycobacterium tuberculosis H37Rv assessed as growth inhibition after 5 days by MABA method. It counts as functional. In outline: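 Log-phase H37Rv was diluted to a final OD550 of 0.05 in Middlebrook 7H9 broth, and compounds in DMSO were added in 96-well plates. After a further 24 h at 37 °C/5% CO2, fluorescence was read (ex 544 nm, em 590 nm). Inhibition was scored against the untreated control, with >90% inhibition counted as active in the initial screen.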

Series [2] has as its system Mycobacterium tuberculosis. The series can be described thus: Antitubercular activity Mycobacterium tuberculosis H37Rv assessed as growth inhibition after 30 days by agar microdilution method. It is filed as functional. The procedure, abridged:
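M. tuberculosis H37Rv (ATCC 27294) grown on L-J medium, harvested in 0.85% saline with 0.05% Tween-80. Compounds, from a DMSO stock, were added as twofold dilutions to Middlebrook 7H10 agar with OADC in tubes. After 30 days of incubation, tubes were compared with untreated H37Rv control tubes. The lowest concentration giving complete inhibition of colonies was reported.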

Series [3] concerns Staphylococcus aureus. The series is described as follows: Antibacterial activity Staphylococcus aureus ATCC-25923 assessed as growth inhibition after 24 hrs by twofold serial dilution technique. It is filed as functional. As to conditions: ATCC-25923, 24 h. The procedure, abridged: (§1)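 Tube twofold serial dilution of compounds dissolved in DMSO, under aseptic conditions. Solvent, growth (negative) and drug (ampicillin) controls were run alongside. Tubes were incubated 24 h at 37 °C. MIC was taken as the lowest concentration giving apparent complete inhibition of growth. Strains were first screened by cup plate method.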

The subject of series [4] is Bacillus spizizenii. The series is described as follows: Antibacterial activity Bacillus Bacillus subtilis ATCC 6633 assessed as growth inhibition after 24 hrs by twofold serial dilution technique. It is filed as functional. The conditions noted are these: ATCC 6633, 24 h. The procedure, abridged: as §1
Series [5] concerns Escherichia coli. The series can be described thus: Antibacterial activity Escherichia coli ATCC-25922 assessed as growth inhibition after 24 hrs by twofold serial dilution technique. It counts as functional. As to conditions: ATCC-25922, 24 h. In outline: as §1
Series [6] deals with Pseudomonas aeruginosa. The series is described as follows: Antibacterial activity Pseudomonas aeruginosa ATCC-27853 assessed as growth inhibition after 24 hrs by twofold serial dilution technique. As to conditions: ATCC-27853, 24 h. It counts as functional. In outline: as §1
Series [7] is described as follows: Cytotoxicity against african green monkey Vero cells after 72 hrs by MTT assay. It counts as cell-based. The conditions noted are these: chlorocebus sabaeus. In outline: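 After media removal and a PBS wash, dilutions were added with DMSO control, then incubated 72 h at 37 °C, 5% CO2. Cells were washed, given MTT for 3 h in the dark, and solubilized in DMSO 1–2 h. CC50 was extrapolated from plotted % inhibition (100 − % viability) against concentration.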

A short description of series [8]: Cytotoxicity against human HepG2 cells after 72 hrs by MTT assay. It is filed as cell-based.

The structures appear in SMILES notation. ≈ marks a conversion by molar mass, not a printed value.

Regarding `COc1ccc(/C=N/n2c(Cc3ccccc3Nc3c(Cl)cccc3Cl)nn(CN3CCOCC3)c2=S)cc1OC`, in series [1], the “-logMIC” value turned out to be 5.204. Moreover, the minimum inhibitory concentration (MIC) stood at 6.25 µM (≈ 3.83 µg/mL) in series [1] (Mycobacterium tuberculosis, H37Rv, 120 h); 6.25 µM (≈ 3.83 µg/mL) in series [2]; 12.5 µM (≈ 7.67 µg/mL) in series [3]; 12.5 µM (≈ 7.67 µg/mL) in series [4]; 6.25 µM (≈ 3.83 µg/mL) in series [5]; 12.5 µM (≈ 7.67 µg/mL) in series [6]. The half-maximal cytotoxic concentration (CC50) at 72 h in series [7] was > 300 µM; in series [8], 282 µM.

For the origin of these results see ChEMBL document CHEMBL3352372, “Design, synthesis and 3D-QSAR studies of new diphenylamine containing 1,2,4-triazoles as potential antitubercular agents” (Eur J Med Chem, 2014).
